The source of these data is ChEMBL document CHEMBL4052819 (2017).

Type in all cases: functional
For experiment [1], the system named is Klebsiella pneumoniae. Briefly: Potentiation of rifampicin-mediated antibacterial activity against Klebsiella pneumoniae ATCC 700603 assessed as decrease in rifampicin MIC at 1.56 to 12.5 ug/ml by broth dilution method relative to control. A general note: Dilution methods test growth across graded concentrations, often in twofold steps.
For experiment [2], the system named is Klebsiella pneumoniae. Briefly: Potentiation of rifampicin-mediated antibacterial activity against Klebsiella pneumoniae ATCC 13883 assessed as decrease in rifampicin MIC at 1.56 to 12.5 ug/ml by broth dilution method relative to control.
In experiment [3] the test system is Staphylococcus aureus. Briefly: Antibacterial activity against Staphylococcus aureus ATCC 29213 after 18 to 20 hrs in presence of 95% serum by broth microdilution method. In outline: (§1)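 Same microdilution with human serum as medium: compound 2-fold diluted in 100% serum, mixed 1:1 with 90% serum holding ~1.5 × 10^5 CFU/mL, giving 95% serum and final 0.5–64 μg/mL. MIC read as no visible growth after incubation as for the broth test.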

Experiment [4] relates to Escherichia coli. The experiment can be described thus: Bactericidal activity against Escherichia coli ATCC 25922. The following applies: read-out: MBC99.9. In outline: (§2)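 MBC from MIC plates at end point: 50 μL from each well with no visible growth plated on tryptic soy agar and counted. MBC taken as lowest concentration giving ≥99.9% fall in viable count relative to initial inoculum. Three independent experiments, one replicate each.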

Experiment [5] deals with Enterococcus faecium. The experiment can be described thus: Antibacterial activity against Enterococcus faecium ATCC 19434 after 18 to 20 hrs by broth microdilution method. In outline: (§3)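 Broth microdilution in tryptic soy broth: 2-fold dilutions mixed 1:1 with ~1.5 × 10^5 CFU/mL inoculum, final 0.5–32 μg/mL; 37 °C, 18–20 h. MIC taken as lowest concentration giving no visible growth. At least three independent experiments, one replicate each.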

In experiment [6] the test system is Klebsiella pneumoniae. Briefly: Bactericidal activity against Klebsiella pneumoniae ATCC 13883. The following applies: read-out: MBC99.9. In outline: as §2
The subject of experiment [7] is Staphylococcus aureus. The experiment can be described thus: Antibacterial activity against Staphylococcus aureus ATCC 29213 after 18 to 20 hrs by broth microdilution method. In outline:
as §3

Experiment [8] has as its system Acinetobacter baumannii. The experiment can be described thus: Bactericidal activity against Acinetobacter baumannii ATCC 19606. As to conditions: ATCC 19606 = CIP 70.34 = JCM 6841, read-out: MBC99.9. In outline: as §2
Experiment [9] has as its system Staphylococcus aureus. Briefly: Antibacterial activity against methicillin-resistant Staphylococcus aureus LAC.
Experiment [10] relates to Staphylococcus aureus. Briefly: Bactericidal activity against Staphylococcus aureus ATCC 29213. As to conditions: read-out: MBC99.9. In outline:
as §2

For experiment [11], the system named is Escherichia coli. The experiment can be described thus: Antibacterial activity against Escherichia coli ATCC 25922 after 18 to 20 hrs by broth microdilution method. In outline:
as §3

Experiment [12] relates to Enterococcus faecium. Briefly: Bactericidal activity against Enterococcus faecium ATCC 19434. As to conditions: read-out: MBC99.9. In outline:
as §2

The test system of experiment [13] is Pseudomonas aeruginosa. Briefly: Bactericidal activity against Pseudomonas aeruginosa ATCC 27853. The following applies: read-out: MBC99.9. In outline:
as §2

Experiment [14] has as its system Escherichia coli. Briefly: Antibacterial activity against Escherichia coli ATCC 25922 after 18 to 20 hrs in presence of 95% serum by broth microdilution method. In outline:
as §1

Experiment [15] has as its system Staphylococcus aureus. The experiment can be described thus: Antibacterial activity against methicillin-resistant Staphylococcus aureus ATCC 43300 after 18 to 20 hrs by broth microdilution method. In outline: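 Broth microdilution in tryptic soy broth: 2-fold dilutions mixed 1:1 with ~1.5 × 10^5 CFU/mL bacterial suspension in TSB, final 0.5–32 μg/mL, 37 °C for 18–20 h. MIC = lowest concentration with no visible growth. At least three independent experiments, one replicate each.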

Experiment [16] relates to Staphylococcus aureus. The experiment can be described thus: Antibiofilm activity against methicillin-resistant Staphylococcus aureus LAC established catheter-associated biofilm model after 72 hrs.
Experiment [17] concerns Pseudomonas aeruginosa. The experiment can be described thus: Antibacterial activity against Pseudomonas aeruginosa ATCC 27853 after 18 to 20 hrs by broth microdilution method. In outline: as §3
Experiment [18] relates to Acinetobacter baumannii. The experiment can be described thus: Antibacterial activity against Acinetobacter baumannii ATCC 19606 after 18 to 20 hrs by broth microdilution method. The following applies: ATCC 19606 = CIP 70.34 = JCM 6841.
The test system of experiment [19] is Pseudomonas aeruginosa. Briefly: Bactericidal activity against Pseudomonas aeruginosa ATCC 27853 after 60 mins in presence of LPS. In outline: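 P. aeruginosa at ~10^6 CFU/mL in TSB with E. coli O111:B4 LPS (final 10, 25, 50 or 100 μg/mL), then compound at final 16 μg/mL. Incubated 37 °C, 200 rpm, 60 min; survivors counted on TSA. Three independent experiments, one replicate each.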

Experiment [20] deals with Staphylococcus aureus. The experiment can be described thus: Bactericidal activity against methicillin-resistant Staphylococcus aureus ATCC 43300. The following applies: read-out: MBC99.9. In outline:
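MBC taken at the end of the MIC test: 50 μL from each well without visible growth plated on tryptic soy agar. MBC = lowest concentration giving ≥99.9% reduction in viable cells relative to the initial inoculum. Three independent experiments, one replicate each.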

For experiment [21], the system named is Klebsiella pneumoniae. The experiment can be described thus: Antibacterial activity against Klebsiella pneumoniae ATCC 13883 after 18 to 20 hrs by broth microdilution method.

≈ marks a conversion by molar mass, not a printed value. Calls of active or inactive are those of the source. No cut-off for these calls is given here. Non-standard residues stand in square brackets, D forms with d. Residues, ends and D or L forms follow the SMILES beside them. *: point of attachment. Decanoyl = CCCCCCCCCC(=O)*; Dab = NCC[C@H](N)C(=O)O

Turning to `CC[C@H](C)[C@@H](NC(=O)[C@@H](NC(=O)[C@H](CCC(=O)O)NC(=O)[C@H](Cc1ccccc1)NC(=O)[C@@H](CCN)NC(=O)[C@H](CCN)NC(=O)[C@H](CO)NC(=O)[C@@H](Cc1c[nH]c2ccccc12)NC(=O)[C@@H](CO)NC(=O)CNC(=O)[C@@H](CCN)NC(=O)[C@H](N)C(C)C)C(C)C)C(=O)N[C@@H](C)C(=O)O`, the “fold change (FC)” value in experiment [1] and in experiment [2] was 256 - 512 throughout.

Consider `CCCCCCCCCC(=O)N[C@@H](CCN)C(=O)N[C@H](C(=O)N[C@@H](CCN)C(=O)N[C@H](Cc1ccccc1)C(=O)N[C@@H](CC(C)C)C(=O)N[C@@H](CCN)C(=O)N[C@@H](C(=O)N[C@@H](CC(C)C)C(=O)N[C@@H](CO)C(N)=O)C(C)C)[C@@H](C)CC` (Decanoyl-[Dab]I[Dab][dF]L[Dab][dV]LS-NH2), for which the MIC in experiment [3] was 16 µg/mL; in [5], 2 µg/mL (≈ 1.75 µM); in experiment [7] it was 2 to 4 µg/mL (≈ 1.75 to 3.49 µM); in experiment [11], 2 to 8 µg/mL (≈ 1.75 to 6.99 µM); in experiment [14] it was 32 µg/mL; in experiment [15], 2 to 4 µg/mL (≈ 1.75 to 3.49 µM). Besides, the figures for the minimum inhibitory concentration (MIC) in [17], in experiment [18] and in experiment [21] were 1 to 2 µg/mL (≈ 0.874 to 1.75 µM), 0.5 to 2 µg/mL (≈ 0.437 to 1.75 µM) and 2 to 4 µg/mL (≈ 1.75 to 3.49 µM), respectively. The MBC is 8 µg/mL (≈ 6.99 µM) in experiment [4]; 4 to 8 µg/mL (≈ 3.49 to 6.99 µM) in experiment [6]; 0.5 to 2 µg/mL (≈ 0.437 to 1.75 µM) in [8]; 4 to 8 µg/mL (≈ 3.49 to 6.99 µM) in experiment [10]; 2 to 4 µg/mL (≈ 1.75 to 3.49 µM) in experiment [12]; 2 to 4 µg/mL (≈ 1.75 to 3.49 µM) in [13]. For the same molecule, in experiment [20], the MBC lay in the range of 2 to 4 µg/mL (≈ 1.75 to 3.49 µM). Besides, the outcome in experiment [9] was Active. Besides, the outcome in experiment [16] and in experiment [19] was inactive.

In general, MIC refers to the lowest concentration that inhibits growth of the organism.
